Experimental data taken from ChEMBL document CHEMBL2086233, “D-proline-based peptidomimetic inhibitors of anthrax lethal factor” (Eur J Med Chem, 2012).

Molecular target: T1, Lethal factor (Bacillus anthracis) (UniProt P15917)
T1 sequence (whole entry): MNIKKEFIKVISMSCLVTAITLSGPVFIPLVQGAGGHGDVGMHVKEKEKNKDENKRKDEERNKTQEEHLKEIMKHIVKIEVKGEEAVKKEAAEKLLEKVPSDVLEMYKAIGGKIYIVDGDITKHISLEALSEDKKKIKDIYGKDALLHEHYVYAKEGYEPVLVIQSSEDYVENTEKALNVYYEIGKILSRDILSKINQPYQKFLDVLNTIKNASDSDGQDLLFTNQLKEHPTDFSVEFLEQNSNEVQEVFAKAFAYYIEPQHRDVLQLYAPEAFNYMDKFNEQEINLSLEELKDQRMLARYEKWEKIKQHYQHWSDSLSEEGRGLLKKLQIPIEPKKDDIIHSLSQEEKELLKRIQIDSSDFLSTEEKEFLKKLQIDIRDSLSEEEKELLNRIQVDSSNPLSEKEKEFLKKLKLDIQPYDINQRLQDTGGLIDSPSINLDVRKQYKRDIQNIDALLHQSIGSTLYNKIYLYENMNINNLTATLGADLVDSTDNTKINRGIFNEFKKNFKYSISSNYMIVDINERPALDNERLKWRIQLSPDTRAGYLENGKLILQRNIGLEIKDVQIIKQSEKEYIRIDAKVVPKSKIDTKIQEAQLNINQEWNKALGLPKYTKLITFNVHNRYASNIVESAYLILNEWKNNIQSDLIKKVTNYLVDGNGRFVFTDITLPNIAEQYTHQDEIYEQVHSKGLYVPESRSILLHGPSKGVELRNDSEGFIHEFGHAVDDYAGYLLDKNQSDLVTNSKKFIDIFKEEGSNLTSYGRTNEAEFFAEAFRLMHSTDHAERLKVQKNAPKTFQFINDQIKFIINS
Assay: Inhibition of Bacillus anthracis lethal factor using protease substrate-2 assessed as release of p-nitroaniline at 10 uM measured for 10 mins by spectrophotometric assay
Outline: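 Single fixed inhibitor concentration. A405 (p-nitroaniline release) followed 10 min after LF addition. % inhibition from initial velocity versus no-inhibitor control. Mean of three experiments.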

SMILES	inhibition
O=C(NO)[C@H]1C[C@H](OCc2ccccc2)CN1S(=O)(=O)c1ccc(Cl)c(Cl)c1	16%
O=C(/C=C/c1ccco1)N[C@H]1C[C@H](C(=O)NO)N(S(=O)(=O)c2ccc(Cl)c(Cl)c2)C1	22%
O=C(N[C@H]1C[C@H](C(=O)NO)N(S(=O)(=O)c2ccc(Cl)c(Cl)c2)C1)c1cccs1	46%
O=C(NO)[C@H]1C[C@@H](n2cc(-c3ccccc3)nn2)CN1S(=O)(=O)c1ccc(Cl)c(Cl)c1	8%
COc1ccc(C(=O)N[C@@H]2C[C@H](C(=O)NO)N(S(=O)(=O)c3ccc(Cl)c(Cl)c3)C2)c(OC)c1	65%
COc1ccc(C(=O)N[C@H]2C[C@H](C(=O)NO)N(S(=O)(=O)c3ccc(Cl)c(Cl)c3)C2)c(OC)c1	11%
O=C(NO)[C@H]1C[C@@H](OCc2ccccc2)CN1S(=O)(=O)c1ccc(Cl)c(Cl)c1	50%
O=C(N[C@@H]1C[C@H](C(=O)NO)N(S(=O)(=O)c2ccc(Cl)c(Cl)c2)C1)c1cccs1	27%

Molecular target: T2, Lethal factor (Bacillus anthracis, UniProt P15917)
T2 sequence (P15917 whole entry): T1 sequence (whole entry)
Assay: Inhibition of Bacillus anthracis lethal factor using protease substrate-2 assessed as release of p-nitroaniline measured for 10 mins by spectrophotometric assay
Outline: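 10 nM LF with lethal factor protease substrate II (pNA-tagged peptide) in 250 mM Na2HPO4, 150 mM NaCl, pH 7.4, 25 °C. A405 followed 10 min after enzyme addition. Inhibitor at five concentrations starting at 500 nM. IC50 by non-linear regression of the dose-response data. Experiments repeated twice.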

SMILES	IC50
CCCCCCO[C@H]1CCN(S(=O)(=O)c2ccc(Cl)cc2)[C@H]1C(=O)NO	> 10000 nM
O=C(NO)[C@H]1[C@@H](OCc2ccccc2)CCN1S(=O)(=O)c1ccc(Cl)cc1	1700 nM
COc1ccc(C(=O)N[C@@H]2C[C@H](C(=O)NO)N(S(=O)(=O)c3ccc(Cl)c(Cl)c3)C2)c(OC)c1	2100 nM
O=C(NO)[C@H]1[C@@H](OCc2ccccc2)CCN1S(=O)(=O)c1ccc(Cl)c(Cl)c1	1400 nM
O=C(NO)[C@H]1C[C@@H](OCc2ccccc2)CN1S(=O)(=O)c1ccc(Cl)c(Cl)c1	9500 nM
